Assay results taken from ChEMBL document CHEMBL1155643, “Isolation of a novel protein tyrosine phosphatase inhibitor, 2-methyl-fervenulone, and its precursors from Streptomyces” (J Nat Prod, 2000).
Active and inactive are the calls of the source. No cut-off for these calls is given here.

Experiments:
Yersinia sp. = experiment: Inhibition of Yersinia sp. protein tyrosine phosphatase yop at 1 uM relative to control; design: scale not given: the % may be the effect or the level left
How it was run: (§1)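 Commercial phosphatase. pNPP dephosphorylation with 2 mM pNPP in 50 mM sodium acetate pH 5.5, 0.5 mg/mL BSA, 0.5 mM dithiothreitol, at 30 °C. Reactions stopped within the linear phase. Activity expressed as percent of the control without inhibitor. Mean of three separate enzyme preparations, each assayed in duplicate, ± S.D.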

[1] = Inhibition of protein tyrosine phosphatase epsilon D1D2 domain at 1 uM relative to control; design: scale not given: the % may be the effect or the level left
How it was run: (§2)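 Bacterially expressed, purified PTPα or PTPε. pNPP (2 mM) dephosphorylation in 50 mM sodium acetate pH 5.5 with 0.5 mg/mL BSA and 0.5 mM DTT, at 30 °C, stopped during the linear phase. Percent activity relative to the uninhibited control. Average of three enzyme preparations, each run in duplicate, ± S.D.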

[2] = Inhibition of protein tyrosine phosphatase CD45 domain at 1 uM relative to control; design: scale not given: the % may be the effect or the level left; how it was run: as §1
[3] = biological target: T1, Tyrosine-protein phosphatase non-receptor type 2 (Homo sapiens) (UniProt P17706); experiment: Inhibition of TCPTP at 1 uM relative to control; design: scale not given: the % may be the effect or the level left; how it was run: as §1
T1 sequence (whole entry): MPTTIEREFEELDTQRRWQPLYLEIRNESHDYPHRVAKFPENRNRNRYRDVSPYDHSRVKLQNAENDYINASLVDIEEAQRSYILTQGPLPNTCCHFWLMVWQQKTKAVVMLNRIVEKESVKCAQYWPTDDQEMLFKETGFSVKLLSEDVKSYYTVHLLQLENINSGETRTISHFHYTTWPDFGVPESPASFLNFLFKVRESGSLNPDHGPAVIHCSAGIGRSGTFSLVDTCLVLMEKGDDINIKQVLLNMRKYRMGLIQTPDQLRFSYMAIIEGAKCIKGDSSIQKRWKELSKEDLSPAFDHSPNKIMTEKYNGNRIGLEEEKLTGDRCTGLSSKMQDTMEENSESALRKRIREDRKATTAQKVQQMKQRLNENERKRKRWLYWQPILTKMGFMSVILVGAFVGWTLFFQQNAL

[4] = Inhibition of protein tyrosine phosphatase alpha D1D2 domain at 1 uM relative to control; design: scale not given: the % may be the effect or the level left; how it was run: as §2
[5] = Inhibition of protein tyrosine phosphatase LAR-D1 domain at 1 uM relative to control; design: scale not given: the % may be the effect or the level left; how it was run: as §1
[6] = biological target: T2, Serine/threonine-protein phosphatase (Enterobacteria phage lambda) (UniProt P03772); experiment: Inhibition of enterobactera phage lambda PP at 1 uM relative to control; design: scale not given: the % may be the effect or the level left
T2 sequence (whole entry): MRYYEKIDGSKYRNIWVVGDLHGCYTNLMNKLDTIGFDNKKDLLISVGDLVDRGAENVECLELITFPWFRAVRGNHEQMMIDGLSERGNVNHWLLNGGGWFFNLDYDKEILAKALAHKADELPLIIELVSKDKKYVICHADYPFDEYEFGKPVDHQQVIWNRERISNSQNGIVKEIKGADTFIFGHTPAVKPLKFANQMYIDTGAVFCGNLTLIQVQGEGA
How it was run: (§3)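 Commercial enzyme acting on 2 mM pNPP in 50 mM sodium acetate with 0.5 mg/mL BSA and 0.5 mM DTT, at 30 °C, linear phase. pH 7 for CIP; pH 5.5 plus 2 mM Mn2+ for λPP. Percent of the no-inhibitor control. Three enzyme preparations, each in duplicate, ± S.D.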

Bos taurus = species on record: Bos taurus; experiment: Inhibition of calf intestinal alkaline phosphatase at 1 uM relative to control; design: scale not given: the % may be the effect or the level left; how it was run: as §3
[7] = test system: Mycolicibacterium smegmatis; experiment: Antimicrobial activity against Mycobacterium smegmatis at 50 uM; type: functional, organism-based
[8] = test system: Mycolicibacterium smegmatis; experiment: Antimicrobial activity against Mycobacterium smegmatis at 100 uM; type: functional, organism-based
Staphylococcus aureus [9] = experiment: Antimicrobial activity against Staphylococcus aureus at 50 uM; type: functional, organism-based
Staphylococcus aureus [10] = experiment: Antimicrobial activity against Staphylococcus aureus at 100 uM; type: functional, organism-based
Escherichia coli [11] = experiment: Antimicrobial activity against Escherichia coli at 50 uM; type: functional, organism-based
Escherichia coli [12] = experiment: Antimicrobial activity against Escherichia coli at 100 uM; type: functional, organism-based
Enterococcus faecalis [13] = experiment: Antimicrobial activity against Enterococcus faecalis at 50 uM; type: functional, organism-based
Enterococcus faecalis [14] = experiment: Antimicrobial activity against Enterococcus faecalis at 100 uM; type: functional, organism-based
Proteus vulgaris [15] = experiment: Antimicrobial activity against Proteus vulgaris at 50 uM; type: functional, organism-based
Proteus vulgaris [16] = experiment: Antimicrobial activity against Proteus vulgaris at 100 uM; type: functional, organism-based
Pseudomonas aeruginosa [17] = experiment: Antimicrobial activity against Pseudomonas aeruginosa at 50 uM; type: functional, organism-based
Pseudomonas aeruginosa [18] = experiment: Antimicrobial activity against Pseudomonas aeruginosa at 100 uM; type: functional, organism-based
Candida albicans [19] = experiment: Antimicrobial activity against Candida albicans at 50 uM; type: functional, organism-based
Candida albicans [20] = experiment: Antimicrobial activity against Candida albicans at 100 uM; type: functional, organism-based
Curvularia [21] = experiment: Antimicrobial activity against Curvularia sp. at 50 uM; type: functional, organism-based
Curvularia [22] = experiment: Antimicrobial activity against Curvularia sp. at 100 uM; type: functional, organism-based

Row | Compound | Activity (Yersinia sp.) [%] | Activity [1] [%] | Activity [2] [%] | Activity [3] [%] | Activity [4] [%] | Activity [5] [%] | Activity [6] [%] | Activity (Bos taurus) [%] | further results
1 | Cn1nc2c(nc1=O)n(C)c(=O)n2C | 95 | 99 | 96 | 99 | 98 | 97 | 100 | 99 | 
2 | Cn1nc2c(nc1=O)c(=O)n(C)c(=O)n2C | 10 | 17 | 15 | 34 | 17 | 17 | 48 | 100 | Activity [7]: inactive; Activity [8]: inactive; Activity (Staphylococcus aureus [9]): inactive; Activity (Staphylococcus aureus [10]): inactive; Activity (Escherichia coli [11]): inactive; Activity (Escherichia coli [12]): inactive; Activity (Enterococcus faecalis [13]): inactive; Activity (Enterococcus faecalis [14]): inactive; Activity (Proteus vulgaris [15]): inactive; Activity (Proteus vulgaris [16]): inactive; Activity (Pseudomonas aeruginosa [17]): inactive; Activity (Pseudomonas aeruginosa [18]): inactive; Activity (Candida albicans [19]): inactive; Activity (Candida albicans [20]): inactive; Activity (Curvularia [21]): inactive; Activity (Curvularia [22]): inactive
